Results on 18 molecules are retold here after article PMC3258117 (Journal of Medicinal Chemistry, 2011).

Series [1] concerns T. cruzi Tulahuen C4 amastigotes. Nature of the series: In vitro growth inhibition of T. cruzi amastigotes in infected L6 myoblasts. Particulars: for fold increase of T. cruzi IC50 compared to the nitro-containing analog: non-nitro triazoles 19 and 31 versus 17 and 29; for activity designation against T. cruzi: classes by IC50 criteria of b15. The class given is cell-based, Trypanosoma cruzi.

Series [2] deals with L. donovani MHOM-ET-67/L82 axenic amastigotes. Nature of the series: In vitro growth inhibition of axenically cultured L. donovani amastigotes. It counts as cell-based, Leishmania donovani. Particulars: SI = IC50 in L6 cells / IC50 in parasites.
The conditions of series [3]: cited from earlier work.
The conditions of series [4]: 15 mg/kg given i.p. for 30 days; cited from earlier work.
Series [5] concerns T. cruzi. The following applies: 2 mg/kg/day for 50 days, mice, acute phase of infection; cited from earlier work.
Series [6] in a line: Reduction potential by cyclic voltammetry. The class given is physicochemical. The following applies: cyclic voltammetry relative to Ag/AgCl. The essentials: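 Half-wave reduction potentials (E1/2) measured by cyclic voltammetry against an Ag/AgCl reference electrode, using a carbon mesh working electrode and a Pt wire counter electrode. The supporting electrolyte was 0.1M tetrabutylammonium hexafluorophosphate (TBAPF6).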

For series [7], the system named is T.b. rhodesiense STIB 900 trypomastigotes. Description: In vitro growth inhibition of T. b. rhodesiense bloodstream form trypomastigotes. The class given is cell-based, Trypanosoma brucei rhodesiense. The following applies: for activity designation against T.b. rhodesiense: classes by IC50 criteria of b15.
Series [8] deals with L6 cells (rat skeletal myoblasts). Nature of the series: Cytotoxicity assessment using L6 cells. It counts as cell-based. The following applies: read-out: Cytotox. L6 IC-50.
The mark [9] stands for this setting: SI = IC50 in L6 cells / IC50 in parasites.

Like-named read-outs stand apart in the source and are kept apart here. Some results are limits rather than exact numbers.

On to `Cl.Cl.O=[N+]([O-])c1ncn(CCCN2CCN(Cc3ccc(C(F)(F)F)cc3)CC2)n1` [Compound 40, 1-[3-(3-Nitro-1H-1,2,4-triazol-1-yl)propyl]-4-{[4-(trifluoromethyl)phenyl]methyl}piperazine dihydrochloride], for which the SI in series [1] (Table 2, T. cruzi, IC50 in L6 cells / IC50 in parasites) is greater than 562.
`Cl.Cl.O=[N+]([O-])c1nccn1CCCN1CCN(Cc2ccc(C(F)(F)F)cc2)CC1` [Compound 39, 1-[3-(2-Nitro-1H-imidazol-1-yl)propyl]-4-{[4-(trifluoromethyl)phenyl]methyl}piperazine dihydrochloride]: in series [2], the “L. donovani axen. SI” value is “∼1”.
As for `Cc1cc(NCCCn2ccnc2[N+](=O)[O-])nc(N)n1.Cl` [Compound 11, 6-Methyl-4-N-[3-(2-nitro-1H-imidazol-1-yl)propyl]-pyrimidin-2,4-diamine hydrochloride], the “L. donovani axen. SI” value in series [2] was “∼3”.
Turning to `Cl.FC(F)(F)c1cc(CNCCCCn2cncn2)cc(C(F)(F)F)c1` [Compound 31, {[3,5-bis(Trifluoromethyl)phenyl]methyl}[4-(1H-1,2,4-triazol-1-yl)butyl]amine hydrochloride], in series [1], the “fold increase of T. cruzi IC50 compared to the nitro-containing analog” value was 730 fold.
For `CC1CS(=O)(=O)CCN1/N=C/c1ccc([N+](=O)[O-])o1` (centres unmarked) [Nifurtimox, 4-(5-nitrofurfurylidenamino)-3-methylthio-morpholine-1,1-dioxide], the E1/2 reduction potential in series [3] is on record as -0.88 V.
In the case of `Cl.O=[N+]([O-])c1ncn(CCCNc2c3ccccc3nc3ccccc23)n1` [Compound 1, 9-[(3-nitro-1H-1,2,4-triazolyl)-propylamino]acridine hydrochloride], the toxicity in vivo result in series [4] is “demonstrated toxicity”. In series [5], the fraction of cures is 20%; the peripheral parasite levels entry was “rapid and persistent drop”.
On to `Cl.Clc1ccc2c(NCCCCn3cncn3)ccnc2c1` [Compound 19, 7-Chloro-N-[4-(1H-1,2,4-triazol-1-yl)butyl]quinolin-4-amine], for which the “fold increase of T. cruzi IC50 compared to the nitro-containing analog” value in series [1] amounted to 658 fold. For the same molecule, the “L. donovani axen. SI” value in series [2] is recorded as “∼1”.
In series [6] (in CH3CN), `Cl.O=[N+]([O-])c1ncn(CCCCNc2ccnc3cc(Cl)ccc23)n1` [Compound 17, 7-Chloro-N-[4-(3-nitro-1H-1,2,4-triazol-1-yl)butyl]quinolin-4-amine hydrochloride] yielded an E1/2 reduction potential of -1.18 V. The “activity designation against T.b. rhodesiense” value in series [7] was “active”.
In the case of “6-Methyl-4-N-[3-(2-nitro-1H-1,2,4-triazol-1-yl)propyl]-pyrimidin-2,4-diamine hydrochloride [Compound 22]”, the “T. cruzi SI” value in series [1] (setting [9]) was greater than 8. The “activity designation against T. cruzi” value in series [1] is on record as “moderately active (IC50 = 4.0-60 μM)”. In addition, the IC50 in series [8] is greater than 286 µM. Further, in series [2], the “L. donovani axen. SI” value is listed as “∼3”. The “T.b.rhodesiense SI” value in series [7] (setting [9]) is reported as greater than 131.
With `Cl.O=[N+]([O-])c1nccn1CCCNCc1cc(C(F)(F)F)cc(C(F)(F)F)c1` [Compound 26], in series [2], the “L. donovani axen. SI” value was “∼2”.
`Cl.Cl.O=[N+]([O-])c1ncn(CCCN2CCN(c3ccc(C(F)(F)F)cc3)CC2)n1` [Compound 42, 1-[3-(3-Nitro-1H-1,2,4-triazol-1-yl)propyl]-4-[4-(trifluoromethyl)phenyl]piperazine dihydrochloride]: in series [1] (T. cruzi in vitro), the “fold increased antichagasic activity compared to 40 and 41” value was “about 10 fold”.
`Cl.O=[N+]([O-])c1nccn1CCCNc1nc(-c2ccccc2)nc2ccccc12` [Compound 8, N-[3-(2-Nitro-1H-imidazol-1-yl)propyl]-2-phenylquinazolin-4-amine hydrochloride] showed an E1/2 reduction potential in series [6] (in DMSO) of -1.03 V.
Regarding `O=C1C(Cl)=C(NCCCn2cnc([N+](=O)[O-])n2)C(=O)c2ccccc21` [Compound 25, 2-Chloro-3-{[3-(3-nitro-1H-1,2,4-triazol-1-yl)propyl]amino}-1,4-dihydronaphthalene-1,4-dione], in series [1] (3-nitrotriazole versus its 2-nitroimidazole analog), the “fold greater effect on T. cruzi growth than 2-nitroimidazole counterpart” value is 2 fold.
On to `Cl.O=[N+]([O-])c1ncn(CCCNCc2ccc(C(F)(F)F)cc2)n1` [Compound 37, [3-(3-Nitro-1H-1,2,4-triazol-1-yl)propyl]({[4-(trifluoromethyl)phenyl]methyl})amine hydrochloride], for which the “activity designation against T. cruzi” value in series [1] was “active”.
As to `Cl.O=[N+]([O-])c1ncn(CCCN(Cc2ccc(C(F)(F)F)cc2)Cc2ccc(C(F)(F)F)cc2)n1` [Compound 38, [3-(3-Nitro-1H-1,2,4-triazol-1-yl)propyl]bis({[4-(trifluoromethyl)phenyl]methyl})amine hydrochloride], the E1/2 reduction potential in series [6] (in DMSO) is listed as -1.06 V. The “activity designation against T. cruzi” value in series [1] is “active”. In addition, the “activity designation against T.b. rhodesiense” value in series [7] is on record as “active”.
Molecule `Cl.Cl.O=[N+]([O-])c1ncn(CCCCN2CCN(Cc3ccc(C(F)(F)F)cc3)CC2)n1` [Compound 41, 1-[4-(3-Nitro-1H-1,2,4-triazol-1-yl)butyl]-4-{[4-(trifluoromethyl)phenyl]methyl}piperazine dihydrochloride] registered an E1/2 reduction potential in series [6] (in DMSO) of -1.04 V.
Regarding `Cl.O=[N+]([O-])c1ncn(CCCNCc2cc(C(F)(F)F)cc(C(F)(F)F)c2)n1` [Compound 29, {[3,5-bis(Trifluoromethyl)phenyl]methyl}[3-(3-nitro-1H-1,2,4-triazol-1-yl)propyl]amine hydrochloride], in series [6] (in DMSO), the E1/2 reduction potential is -1.07 V. Further, in series [1], the “activity designation against T. cruzi” value is “active”.
For `Cl.O=[N+]([O-])c1ncn(CCCNc2nc(-c3ccccc3)nc3ccccc23)n1` [Compound 20, N-[3-(3-Nitro-1H-1,2,4-triazol-1-yl)propyl]-2-phenyl-quinazolin-4-amine hydrochloride], the E1/2 reduction potential in series [6] (in DMSO) was -1.04 V.
